Compounds with a hit are over-represented: about 1.5% of the library has one in this group of screens.
PREPL inhibitor = human PREPL enzyme inhibition; Q4J6C6; recombinant PREPL, fluorescence polarization activity-based probe; inhibition, % at 5.96 µM; 320,000 compounds, 0.68% hits; AID 2751; in the data active = inhibition above about 43%;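 note: 0% = enzyme with DMSO and 100% = wells lacking enzyme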
Apaf1 inhib = blocks human Apaf-1 apoptosome activity; O14727; reconstituted apoptosome caspase-3 activity, DEVD-Rh110 fluorescence; inhibition, % at 20 µM; 330,000 compounds, 0.71% hits; AID 489030; active = inhibition of at least 40% at 20 µM;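 note: plate controls were DMSO wells for no effect and DEVD-CHO caspase inhibitor wells for full effect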
Target sequence (O14727 whole entry, looked up): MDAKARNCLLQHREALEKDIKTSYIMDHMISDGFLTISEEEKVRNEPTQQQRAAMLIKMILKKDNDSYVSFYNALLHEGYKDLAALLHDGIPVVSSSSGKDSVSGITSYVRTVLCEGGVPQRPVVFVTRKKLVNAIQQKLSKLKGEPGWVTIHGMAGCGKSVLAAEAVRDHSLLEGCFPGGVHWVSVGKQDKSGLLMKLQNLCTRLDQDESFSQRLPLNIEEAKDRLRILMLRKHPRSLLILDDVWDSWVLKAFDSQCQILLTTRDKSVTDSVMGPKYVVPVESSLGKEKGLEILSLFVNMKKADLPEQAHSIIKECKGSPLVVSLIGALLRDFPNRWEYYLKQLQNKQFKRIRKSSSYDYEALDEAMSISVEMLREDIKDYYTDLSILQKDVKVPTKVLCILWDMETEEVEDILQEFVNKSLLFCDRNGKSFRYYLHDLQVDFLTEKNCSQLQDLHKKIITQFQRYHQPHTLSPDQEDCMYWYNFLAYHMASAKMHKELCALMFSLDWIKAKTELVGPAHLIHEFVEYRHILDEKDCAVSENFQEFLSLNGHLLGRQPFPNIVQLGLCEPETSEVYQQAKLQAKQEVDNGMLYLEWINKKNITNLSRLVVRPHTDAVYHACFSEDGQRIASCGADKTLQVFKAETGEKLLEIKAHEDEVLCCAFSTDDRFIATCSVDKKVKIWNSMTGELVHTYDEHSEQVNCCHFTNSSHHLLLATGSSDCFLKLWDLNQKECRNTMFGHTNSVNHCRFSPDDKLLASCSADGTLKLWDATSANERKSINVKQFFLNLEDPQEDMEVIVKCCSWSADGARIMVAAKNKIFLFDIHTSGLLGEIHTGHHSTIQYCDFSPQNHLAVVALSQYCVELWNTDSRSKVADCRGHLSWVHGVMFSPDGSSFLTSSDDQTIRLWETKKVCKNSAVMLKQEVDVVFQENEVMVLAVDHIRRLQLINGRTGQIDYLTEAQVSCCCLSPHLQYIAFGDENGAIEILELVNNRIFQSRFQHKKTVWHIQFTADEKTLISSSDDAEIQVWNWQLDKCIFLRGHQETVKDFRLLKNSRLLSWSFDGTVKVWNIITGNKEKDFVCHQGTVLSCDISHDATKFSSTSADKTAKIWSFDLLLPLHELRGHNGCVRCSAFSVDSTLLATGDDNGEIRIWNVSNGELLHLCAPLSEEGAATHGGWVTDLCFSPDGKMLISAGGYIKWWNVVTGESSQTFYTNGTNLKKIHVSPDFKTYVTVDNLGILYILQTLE
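System – cell-free apoptosome with Apaf-1, procaspase-3 and caspase-9 · Buffer or medium – pH 7.5 Hepes buffer with CHAPS, BSA, DTT · Also added – cytochrome c with DEVD-Rh110 · Times – 30 min compound preincubation, 50 min activation, room temperature · Technique – Rh110 fluorescence intensity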
UCH37 DUB inh = human UCH37 deubiquitinating enzyme inhibition; purified proteasome/UCH37, Ub-AMC cleavage fluorescence; inhibition, % (concentration not given with the values); Q9Y5K5; 330,000 compounds, 0.33% hits;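 active = mean inhibition over replicate wells above about 20%, limit read from the data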;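 note: 0% = compound-free wells with enzyme and 100% = wells lacking proteasome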
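Material: Human UCH37 enzyme supplied as purified proteasome complex | Schedule: 30 min compound-proteasome preincubation then 25 min substrate reaction, room temperature | Detection: AMC fluorescence from Ub-AMC cleavage, excitation 355 nm, emission 460 nm | Benchmarks: Wells without proteasome as full block, compound-free enzyme plus substrate as uninhibited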
UBC13 polyUb = blocks human UBC13 polyubiquitin chain formation; TR-FRET; inhibition, % at 20 µM; P61088; 330,000 compounds, 0.47% hits; in the data active = inhibition above about 45%, passing the limit was not always enough
* hit, by the source's call.

COc1cc2c(cc1O)C[C@H]1c3c(cc(O)c(OC)c3-2)CCN1C was read as PREPL inhibitor -9, Apaf1 inhib -12, UCH37 DUB inh -9 and UBC13 polyUb 1.
`COc1ccc(N=Nc2c(O)[nH]c(=S)[nH]c2=O)cc1` gave PREPL inhibitor -12, Apaf1 inhib 10, UCH37 DUB inh 21* and UBC13 polyUb -316.
COc1ccc2[nH]c3c(C)c4ccncc4c(C)c3c2c1 was read as PREPL inhibitor 33, Apaf1 inhib 76*, UCH37 DUB inh -11 and UBC13 polyUb inconclusive.
For O=C(c1ccco1)N1CCN(S(=O)(=O)c2cccc([N+](=O)[O-])c2)CC1 the results were PREPL inhibitor 2, Apaf1 inhib -1, UCH37 DUB inh 0 and UBC13 polyUb -4.
`CC(C)CCNC(=O)c1c(N)n(CC2CCCO2)c2nc3ccccc3nc12` (stereo not given) gave PREPL inhibitor 9, Apaf1 inhib 91*, UCH37 DUB inh -350 and UBC13 polyUb 7.
`O=C1NC(=O)N(c2ccccc2F)C(=O)/C1=C/c1cn(CC(=O)N2CCOCC2)c2ccccc12` gave PREPL inhibitor 4, Apaf1 inhib -3, UCH37 DUB inh 0 and UBC13 polyUb 0.
`CCc1ccccc1N1C(=O)/C(=C/c2ccc(N3CCN(C)CC3)o2)C(=O)NC1=S` gave PREPL inhibitor -3, Apaf1 inhib 15, UCH37 DUB inh 16 and UBC13 polyUb -381.
For NCCNc1ccc([N+](=O)[O-])c2cccnc12 the results were PREPL inhibitor 5, Apaf1 inhib 9, UCH37 DUB inh 9 and UBC13 polyUb -76.
Screening COCCNC(=O)c1c(N)n(Cc2ccco2)c2nc3ccccc3nc12 returned PREPL inhibitor 13, Apaf1 inhib 10, UCH37 DUB inh inactive and UBC13 polyUb -15.
Screening C#C[C@@]1(O)CCC2C3CCC4=CC(=NOCC(=O)NC(CCC(N)=O)C(=O)O)CC[C@]4(C)C3CC[C@@]21C (stereo not given in full) returned UCH37 DUB inh 0.
`COc1cc2c3cc1Oc1c(OC)c(OC)cc4c1[C@H](Cc1ccc(cc1)Oc1cc(ccc1O)C[C@H]3N(C)CC2)N(C)CC4` gave PREPL inhibitor 36, Apaf1 inhib 8, UCH37 DUB inh 5 and UBC13 polyUb 24.
`ON=C1CCC2CN(C3CCCCC3)CC2C1` (stereo not given) gave UCH37 DUB inh -1.
`COc1ccc2c(c1)NP(=S)(Oc1ccccc1)N2` (stereo not given) gave PREPL inhibitor 19, Apaf1 inhib 50*, UCH37 DUB inh 3 and UBC13 polyUb -4.
COc1ccccc1C=NN=C(N)N[N+](=O)[O-] was read as UCH37 DUB inh 13.
Screening COc1ccc(C2C3=C(CC(C)(C)CC3=O)Oc3ncn4nc(-c5ccccc5)nc4c32)cc1 (stereo not given) returned UCH37 DUB inh 4.
C(=NNC1=NCCCCC1)c1c[nH]c2ccccc12 was read as UCH37 DUB inh 12.
`CCC(=NCc1ccc2c(c1)OCO2)c1c(O)n(C2CCCCC2)c(=O)[nH]c1=O` gave PREPL inhibitor 45*, Apaf1 inhib 32, UCH37 DUB inh 5 and UBC13 polyUb 6.
For Fc1ccc(C(OCCN2CCN(CCCc3ccccc3)CC2)c2ccc(F)cc2)cc1 the results were PREPL inhibitor -27, Apaf1 inhib 56*, UCH37 DUB inh 4 and UBC13 polyUb 49*.
CCCN1CCC(=O)N([C@H](CO)Cc2ccccc2)CC1 was read as PREPL inhibitor 10, Apaf1 inhib -10, UCH37 DUB inh 2 and UBC13 polyUb -2.
Nc1c(C(=O)NCCc2ccccc2)c2nc3ccccc3nc2n1CCN1CCOCC1 was read as PREPL inhibitor 41, Apaf1 inhib 8, UCH37 DUB inh -185 and UBC13 polyUb 41.
Screening COc1cc(CC2C(=O)N(C)C(=O)N(C)C2=O)ccc1OCc1ccccc1 returned PREPL inhibitor 9, Apaf1 inhib 15, UCH37 DUB inh 24* and UBC13 polyUb -26.
`Cc1ccccc1N1C(=O)/C(=C/c2ccco2)C(=O)NC1=S` gave PREPL inhibitor 46*.
For Nc1c(Br)cc([N+](=O)[O-])cc1[N+](=O)[O-] the results were PREPL inhibitor 8, Apaf1 inhib 1, UCH37 DUB inh 10 and UBC13 polyUb -6.
`CCCN1CCc2cc(O)cc3c2[C@H]1Cc1ccc(O)c(O)c1-3` gave PREPL inhibitor 41, Apaf1 inhib 45*, UCH37 DUB inh 1 and UBC13 polyUb 16.
For Cc1ccccc1N1C(=O)NC(=O)/C(=C/c2ccc(N3CCOCC3)o2)C1=O the results were PREPL inhibitor 6, Apaf1 inhib 3, UCH37 DUB inh 21* and UBC13 polyUb -363.
For O=C1CN=C(c2ccccc2)c2cc(Br)ccc2N1Cc1cc(=O)n2ccccc2n1 the results were PREPL inhibitor 50*, Apaf1 inhib 5, UCH37 DUB inh -1 and UBC13 polyUb -4.
For CC(C)(C)c1ccc(C(=O)OCC(=O)N2CCC(c3ccccc3)=N2)cc1 the results were PREPL inhibitor 23, Apaf1 inhib 20, UCH37 DUB inh 2 and UBC13 polyUb -1.
For CC(=O)C1C2c3ccccc3OC1(C)N=c1sc(=Cc3cn(C)nc3C)c(=O)n12 (stereo not given) the results were UCH37 DUB inh 3.
For Cc1cccc(N2C(=O)/C(=C/c3ccc(N4CCN(C)CC4)o3)C(=O)NC2=S)c1C the results were PREPL inhibitor -11, Apaf1 inhib 3, UCH37 DUB inh 22* and UBC13 polyUb -141.
For FC(F)(F)c1ccc2c(c1)N(CCCN1CCN(CCCl)CC1)c1ccccc1S2 the results were PREPL inhibitor 35, Apaf1 inhib 13, UCH37 DUB inh -1 and UBC13 polyUb 30.
`CC1=C2CCC3C(CCC4=CC(=O)CCC43C)C2CC1` (stereo not given) gave UCH37 DUB inh 20*.
For Cn1c(Cn2cnc([N+](=O)[O-])n2)nnc1SCC(=O)Nc1cccc(Cl)c1 the results were PREPL inhibitor 3, Apaf1 inhib -14, UCH37 DUB inh 0 and UBC13 polyUb 7.
Screening CCC(C)NC(=O)c1c(N)n(Cc2ccc3c(c2)OCO3)c2nc3ccccc3nc12 (stereo not given) returned PREPL inhibitor 4, Apaf1 inhib 96*, UCH37 DUB inh -159 and UBC13 polyUb 11.
For COC(=O)C1=C(c2ccc(F)cc2F)C[C@@H]2CC[C@H]1N2C(=O)N1CCCCC1 the results were PREPL inhibitor 6, Apaf1 inhib 4, UCH37 DUB inh 21* and UBC13 polyUb 4.
For Cn1c(=O)c2c(nc(N/N=C/c3c(O)n(-c4ccccc4)c(=S)[nH]c3=O)n2C)n(C)c1=O the results were PREPL inhibitor 16, Apaf1 inhib 8, UCH37 DUB inh 21* and UBC13 polyUb -26.
CN(C)c1ccc(C=C2C(=O)NC(=O)NC2=O)cc1[N+](=O)[O-] was read as PREPL inhibitor 10, Apaf1 inhib -2, UCH37 DUB inh 8 and UBC13 polyUb -28.
